As a reminder, the inhibition is the change of the read-out against control, counted positive when it falls.

The target in experiment [1] is T1, Coagulation factor XIII A chain (Homo sapiens) (UniProt P00488).
T1 sequence (whole entry): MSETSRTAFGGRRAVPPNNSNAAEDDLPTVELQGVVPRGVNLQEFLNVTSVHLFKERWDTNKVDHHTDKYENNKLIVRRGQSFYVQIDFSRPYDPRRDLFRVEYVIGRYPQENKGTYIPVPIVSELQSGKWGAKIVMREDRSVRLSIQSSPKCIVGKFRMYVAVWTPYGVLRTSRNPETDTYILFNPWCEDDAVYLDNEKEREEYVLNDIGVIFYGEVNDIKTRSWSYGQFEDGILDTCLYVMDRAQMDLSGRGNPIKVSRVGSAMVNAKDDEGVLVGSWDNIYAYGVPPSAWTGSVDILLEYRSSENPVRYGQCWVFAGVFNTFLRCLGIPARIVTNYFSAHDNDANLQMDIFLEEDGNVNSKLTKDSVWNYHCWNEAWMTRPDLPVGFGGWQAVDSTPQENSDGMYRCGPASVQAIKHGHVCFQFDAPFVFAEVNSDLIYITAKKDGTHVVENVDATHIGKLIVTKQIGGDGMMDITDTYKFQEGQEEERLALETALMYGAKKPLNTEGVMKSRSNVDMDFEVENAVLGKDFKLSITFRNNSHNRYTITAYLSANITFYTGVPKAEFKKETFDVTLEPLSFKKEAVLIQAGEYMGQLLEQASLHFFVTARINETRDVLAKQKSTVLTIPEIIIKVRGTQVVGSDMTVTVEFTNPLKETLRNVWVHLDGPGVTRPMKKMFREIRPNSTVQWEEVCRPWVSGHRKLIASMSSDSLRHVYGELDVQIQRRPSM
Kind of experiment: Inhibition of recombinant F13a (unknown origin) using H-Tyr-Glu(pNA)-Val-Lys-Val-Ile-Gly-NH2 as substrate by chromogenic assay.

The target in experiment [2] is T2, Protein-glutamine gamma-glutamyltransferase (Homo sapiens) (UniProt P21980).
T2 sequence (whole entry): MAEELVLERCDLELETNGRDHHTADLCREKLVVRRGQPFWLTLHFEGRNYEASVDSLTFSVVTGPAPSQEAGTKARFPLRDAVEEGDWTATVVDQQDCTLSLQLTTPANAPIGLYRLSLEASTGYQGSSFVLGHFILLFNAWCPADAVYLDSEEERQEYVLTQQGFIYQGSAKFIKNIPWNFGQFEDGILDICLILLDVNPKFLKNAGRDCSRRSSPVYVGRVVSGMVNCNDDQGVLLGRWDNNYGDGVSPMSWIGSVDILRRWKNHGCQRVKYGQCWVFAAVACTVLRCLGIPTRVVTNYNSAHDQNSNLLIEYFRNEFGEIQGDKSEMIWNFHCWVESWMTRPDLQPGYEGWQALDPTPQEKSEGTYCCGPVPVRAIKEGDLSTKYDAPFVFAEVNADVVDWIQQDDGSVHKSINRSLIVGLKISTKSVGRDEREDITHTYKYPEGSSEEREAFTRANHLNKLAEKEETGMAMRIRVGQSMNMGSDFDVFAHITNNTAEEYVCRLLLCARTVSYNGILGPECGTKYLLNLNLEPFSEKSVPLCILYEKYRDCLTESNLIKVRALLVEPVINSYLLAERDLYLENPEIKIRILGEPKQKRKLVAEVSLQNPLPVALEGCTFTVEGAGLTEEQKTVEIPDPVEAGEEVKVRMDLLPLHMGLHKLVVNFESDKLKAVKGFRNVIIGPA
Kind of experiment: Inhibition of human TGase-2 using fluorogenic FRET substrate at 10 uM.

The target of experiment [3] is T1, Coagulation factor XIII A chain (Homo sapiens). Kind of experiment: Binding affinity to nonactivated recombinant F13A subunit (unknown origin) by microscale thermophoresis method. The gist of the method: (§1)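 Carboxyfluorescein-labeled peptide (2 μM solution, before mixing) in 50 mM Tris-HCl pH 7.5, 0.9% w/v NaCl, with Tween-20 to 0.1% final. Mixed with an equal volume of protein (FXIIIa, FXIII-A or FXIII-B) in the same buffer, 15 concentrations spanning 3.1 μM to 0.1 nM. After 20 min incubation, the mixture was loaded into glass capillaries and thermophoresis read three times per capillary.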
(Microscale thermophoresis detects binding through changes in fluorescence in a small temperature gradient.)

Experiment [4] deals with T3, Coagulation factor XIII B chain (Homo sapiens) (UniProt P05160).
T3 sequence (whole entry): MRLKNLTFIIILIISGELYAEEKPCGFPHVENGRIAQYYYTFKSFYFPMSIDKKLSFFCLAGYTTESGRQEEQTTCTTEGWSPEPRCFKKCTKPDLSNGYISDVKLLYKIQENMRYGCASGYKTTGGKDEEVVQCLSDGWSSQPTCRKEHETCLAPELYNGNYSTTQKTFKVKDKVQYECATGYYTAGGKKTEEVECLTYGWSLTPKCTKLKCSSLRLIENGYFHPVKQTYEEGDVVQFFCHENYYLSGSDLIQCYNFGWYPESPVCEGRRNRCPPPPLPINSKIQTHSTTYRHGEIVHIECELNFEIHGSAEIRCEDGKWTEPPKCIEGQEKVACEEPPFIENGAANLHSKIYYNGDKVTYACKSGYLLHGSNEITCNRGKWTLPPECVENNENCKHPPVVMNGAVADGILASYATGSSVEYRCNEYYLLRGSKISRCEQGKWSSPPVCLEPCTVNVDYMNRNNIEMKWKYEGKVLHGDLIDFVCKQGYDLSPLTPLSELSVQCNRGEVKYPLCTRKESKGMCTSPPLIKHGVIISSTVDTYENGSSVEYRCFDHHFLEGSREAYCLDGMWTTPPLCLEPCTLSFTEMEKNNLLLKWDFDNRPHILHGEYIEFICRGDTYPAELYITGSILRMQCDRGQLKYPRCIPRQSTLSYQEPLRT
Description: Binding affinity to nonactivated recombinant F13B subunit (unknown origin) by microscale thermophoresis method. An outline of the steps:
as §1

SMILES strings stand for the structures. The source made the active and inactive calls. The rule behind the calls is not given here. Residues, ends and D or L forms follow the SMILES beside them.

Turning to `CC[C@H](C)[C@H](NC(=O)CNC(=O)[C@H](CCC(N)=O)NC(=O)[C@H](Cc1cnc[nH]1)NC(=O)[C@H](Cc1c[nH]c2ccccc12)NC(=O)[C@H](CCC(=O)O)NC(=O)[C@H](CCCCN)NC(=O)[C@H](CS)NC(=O)[C@@H]1CCCN1C(=O)[C@H](CC(C)C)NC(=O)[C@H](CC(C)C)NC(=O)[C@@H](N)CCCCN)C(=O)N1CCC[C@H]1C(=O)N[C@@H](CC(N)=O)C(=O)N1CCC[C@H]1C(=O)N[C@@H](CCCNC(=N)N)C(=O)N[C@@H](CS)C(=O)N[C@@H](Cc1c[nH]c2ccccc12)C(=O)N[C@@H](CS)C(=O)NCC(=O)N[C@@H](C)C(=O)N[C@@H](CC(=O)O)C(=O)N[C@@H](CC(C)C)C(=O)N[C@@H](CCC(=O)O)C(=O)N[C@@H](CS)C(=O)N[C@@H](C)C(=O)N[C@@H](CCC(N)=O)C(=O)N[C@@H](CC(=O)O)C(=O)N[C@@H](CCC(N)=O)C(=O)N[C@@H](Cc1ccc(O)cc1)C(=O)N[C@@H](CS)C(=O)N[C@@H](C)C(=O)N[C@@H](Cc1ccccc1)C(=O)N[C@H](C(=O)N1CCC[C@H]1C(=O)N[C@@H](CCC(N)=O)C(=O)N[C@@H](CS)C(=O)O)[C@@H](C)CC` (H-KLLPCKEWHQGIPNPRCWCGADLECAQDQYCAFIPQC-OH), the inhibition entry in experiment [1] was “inactive”. The same compound came in with an inhibition in experiment [2] of less than 10%. Besides, the result in experiment [3] and in experiment [4] was inactive.

(Values after ChEMBL document CHEMBL3351848, “Novel insights into structure and function of factor XIIIa-inhibitor tridegin” (J Med Chem, 2014).)
